Measured values: ChEMBL document CHEMBL1131051, “Novel combretastatin analogues effective against murine solid tumors: design and structure-activity relationships” (J Med Chem, 1998)

How the values were obtained:
Colon 26 [1] = assay: Growth inhibition of colon 26 adenocarcinoma cells by 50 %.; format: functional, cell-based; details: Mus musculus
How it was run: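 Murine Colon 26 adenocarcinoma cells were kept in RPMI-1640 with 10% FBS. Cells were seeded at 1×10^5 cells/ml in 96-well plates and held 24 h at 37 °C in CO2. They were then exposed to a range of compound concentrations for 48 h, and viable cells were counted by MTT dye reduction. IC50 is the mean of three independent assays.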

Tubulin = Tubulin (Bos taurus, UniProt Q6B856+Q862L2+Q862F3); assay: Inhibitory activity against tubulin polymerization; format: protein assay
How it was run: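 Tubulin polymerization was started with GTP. It was followed turbidimetrically at 350 nm at 37 °C, and extent was read after 20 min incubation. IC50 was determined graphically, averaging three independent assays.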

[2] = tested on: Lewis lung carcinoma cell line; assay: Antitumor activity at dose 40 mg/kg in Lewis lung carcinoma cells (3LL) cells; format: functional, Mus musculus
How it was run: (§1)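 Tumor fragments (5 mg) implanted sc on day 0: Colon 26 into CD2F1 mice, Colon 38 or 3LL into BD2F1 mice, HCT-15 into ICR nu/nu mice. Dosing iv on days 7, 11 and 15. On day 21, two caliper diameters were measured; tumor weight = length × width²/2. IR (%) = (1 − T/C) × 100, from mean treated versus control tumor weights.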

MC-38 [3] = assay: Antitumor activity at dose 10 mg/kg in colon38 cells; format: functional, Mus musculus; how it was run: as §1
HCT-15 [4] = assay: Antitumor activity at dose 40 mg/kg in HCT-15 cells; format: functional, Mus musculus; how it was run: as §1
[5] = (§2) Antitumor activity at dose 40 mg/kg in colon26 cells; format: functional, Mus musculus; how it was run: as §1
Colon 26 [6] = assay: as §2; format: functional, Mus musculus; how it was run: as §1
Colon 26 [7] = assay: Antitumor activity at dose 5 mg/kg in murine colon26 cells; format: functional, Mus musculus
Colon 26 [8] = assay: Antitumor activity at dose 10 mg/kg in murine colon26 cells; format: functional, Mus musculus; how it was run: as §1
HCT-15 [9] = assay: Antitumor activity at dose 10 mg/kg in HCT-15 cells; format: functional, Mus musculus; how it was run: as §1
MC-38 [10] = assay: Antitumor activity at dose 10 mg/kg in Murine colon38 cells; format: functional, Mus musculus; how it was run: as §1
Colon 26 [11] = assay: Antitumor activity at dose 160 mg/kg in murine colon26 cells; format: functional, Mus musculus

Row | SMILES | IC50 (Colon 26 [1]) [nM] | IC50 (Tubulin) [nM] | also measured
1 | COc1ccc(/C(=C\c2cc(OC)c(OC)c(OC)c2)C(N)=O)cc1N | 223 | – | –
2 | COc1ccc(CC(C#N)c2cc(OC)c(OC)c(OC)c2)cn1 (stereo unspecified) | > 3000 | > 20000 | –
3 | COc1ccc(/C=C(/C=O)c2cc(OC)c(OC)c(OC)c2)cc1 | 213 | 4000 | –
4 | COc1ccc(/C=C(/CO)c2cc(OC)c(OC)c(OC)c2)cc1 | 363 | > 20000 | –
5 | COc1cc(/C(C#N)=C\c2ccc(Cl)c(N)c2)cc(OC)c1OC | 58.1 | 6000 | –
6 | COc1ccc(/C=C(/C#N)c2ccc(OC)c(OC)c2)cc1N | 8.1 | 7000 | –
7 | COc1cc(/C(C#N)=C\c2ccc(C)c(N)c2)cc(OC)c1OC | 61.7 | 10000 | –
8 | COc1ccc(/C=C(/C#N)c2cc(OC)c(OC)c(OC)c2)cc1NC(C)=O | 18.3 | 10000 | –
9 | COc1ccc(/C=C(/C#N)c2cc(OC)c(OC)c(OC)c2)cc1O | 23.5 | 5000 | –
10 | COc1ccc(/C=C(/CN)c2cc(OC)c(OC)c(OC)c2)cc1 | > 3000 | > 20000 | –
11 | COc1ccc(/C=C(/C#N)c2ccccc2)cc1N | 36 | 8000 | –
12 | COc1ccc(CC(C#N)c2cc(OC)c(OC)c(OC)c2)cc1N (stereo unspecified) | 22.5 | 7000 | –
13 | COc1cc(/C=C\c2ccc(C)c(N)c2)cc(OC)c1OC | 43.5 | 4000 | –
14 | COc1ccc(/C=C(/C#N)c2cc(OC)c(OC)c(OC)c2)cc1N | 5.9 | 10000 | –
15 | COc1ccc(/C=C(/C#N)c2cc(OC)c(OC)c(OC)c2)cn1 | 2370 | > 20000 | –
16 | COc1ccc(/C=C(/C#N)c2cc(OC)c(OC)c(OC)c2)cc1 | 18 | 6000 | –
17 | COc1ccc(/C=C(\C#N)c2cc(OC)c(OC)c(OC)c2)cc1N | 12.6 | > 20000 | –

Row | SMILES | IC50 (Colon 26 [1]) [nM] | IC50 (Tubulin) [nM] | also measured
18 | COc1ccc(/C=C(/C[N+](C)(C)C)c2cc(OC)c(OC)c(OC)c2)cc1.[I-] | > 3000 | > 20000 | –
19 | COc1ccc(/C(C#N)=C\c2ccc(OC)c(N)c2)cc1 | 1430 | 9000 | –
20 | COc1ccc(/C(C#N)=C\c2cc(OC)c(OC)c(OC)c2)cc1N | 235 | 5000 | –
21 | COc1ccc(/C=C(/C(N)=O)c2cc(OC)c(OC)c(OC)c2)cc1N | 195 | 3000 | –
22 | COc1cc(/C(C#N)=C/c2ccc(C)c(N)c2)cc(OC)c1OC | 722 | > 20000 | –
23 | COc1ccc(/C=C(\C#N)c2cc(OC)c(OC)c(OC)c2)cc1[N+](=O)[O-] | > 3000 | > 20000 | –
24 | COc1ccc(/C=C(\C#N)c2cc(OC)c(OC)c(OC)c2)cc1 | 63.7 | > 20000 | –
25 | COc1ccc(/C=C\c2cc(OC)c(OC)c(OC)c2)cc1N | 5.1 | – | –
26 | COc1cc(/C=C\c2ccc(Cl)c(N)c2)cc(OC)c1OC | 68.9 | 3000 | –
27 | COc1ccc(/C=C(/C#N)c2cc(OC)c(OC)c(OC)c2)cc1[N+](=O)[O-] | 135 | 5000 | –
28 | COc1ccc(/C=C\c2cc(OC)c(OC)c(OC)c2)cc1N.Cl | – | – | IR [2]: 65%; IR (MC-38 [3]): 72%; IR (HCT-15 [4]): 53%; IR [5]: 62%; IR (Colon 26 [6]): 69%
29 | COc1cc(/C(C#N)=C\c2ccc(Cl)c(N)c2)cc(OC)c1OC.Cl | – | – | IR (Colon 26 [7]): -23%
30 | COc1cc(/C=C\c2ccc(C)c(N)c2)cc(OC)c1OC.Cl | – | – | IR (Colon 26 [6]): 62%
31 | COc1ccc(/C=C(/C#N)c2cc(OC)c(OC)c(OC)c2)cc1N.Cl | – | – | IR (Colon 26 [8]): 77%; IR [2]: 59%; IR (HCT-15 [9]): 28%; IR (MC-38 [10]): 75%
32 | COc1cc(/C(C#N)=C\c2ccc(C)c(N)c2)cc(OC)c1OC.Cl | – | – | IR (Colon 26 [7]): 11%
33 | COc1ccc(/C=C\c2cc(OC)c(OC)c(OC)c2)cc1O [COMBRETASTATIN A4] | 18 | – | IR (Colon 26 [11]): 31%
